Activity calls are given as the source filed them. No cut-off for these calls is given here.
Experiments:
Bile acid receptor [1] = molecular target: T1, Bile acid receptor (Homo sapiens, UniProt Q96RI1); assay: Agonist activity at human GST-fused FXR LBD assessed as cofactor peptide interaction with receptor ligand binding domain by FRET assay
T1 sequence (Q96RI1 whole entry): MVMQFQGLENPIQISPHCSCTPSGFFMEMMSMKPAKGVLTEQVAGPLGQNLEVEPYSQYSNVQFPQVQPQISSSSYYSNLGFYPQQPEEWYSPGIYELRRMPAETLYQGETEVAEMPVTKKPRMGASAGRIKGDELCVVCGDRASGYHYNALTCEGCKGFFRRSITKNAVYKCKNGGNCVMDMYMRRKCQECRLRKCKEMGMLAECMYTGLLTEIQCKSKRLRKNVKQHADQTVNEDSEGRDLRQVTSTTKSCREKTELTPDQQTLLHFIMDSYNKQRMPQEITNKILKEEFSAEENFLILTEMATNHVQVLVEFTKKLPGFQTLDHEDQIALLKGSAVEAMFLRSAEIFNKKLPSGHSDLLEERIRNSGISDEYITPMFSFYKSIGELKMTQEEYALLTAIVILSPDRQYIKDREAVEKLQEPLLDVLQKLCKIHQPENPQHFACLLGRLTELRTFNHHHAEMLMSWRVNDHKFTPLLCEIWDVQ

[2] = molecular target: T2, Bile acid receptor (Homo sapiens) (UniProt Q96RI1); assay: Agonist activity at human GST-fused FXR LBD assessed as cofactor peptide interaction with receptor ligand binding domain by FRET assay relative to GW-4064
T2 sequence (whole entry): T1 sequence (Q96RI1 whole entry)

Bile acid receptor [3] = molecular target: T1, Bile acid receptor; assay: Agonist activity at human […] FXR LBD expressed in HEK293 cells coexpressing GAL4-DNA bindig domain and pFRluc by mammalian one-hybrid assay; assay type: functional, cell-based; details: read-out: EC50
[4] = molecular target: T2, Bile acid receptor (Homo sapiens); assay: Agonist activity at human […] FXR LBD expressed in HEK293 cells coexpressing GAL4-DNA bindig domain and pFRluc by mammalian one-hybrid assay relative to GW-4064; assay type: functional, cell-based
Bile acid receptor [5] = molecular target: T1, Bile acid receptor; assay: Agonist activity at human full length FXR transfected in HEK293 cells coexpressing pTRexDest/pGL2promotor assessed as luciferase activity by direct reporter cellular assay; assay type: functional, cell-based; details: read-out: EC50
[6] = molecular target: T2, Bile acid receptor (Homo sapiens); assay: Agonist activity at human full length FXR transfected in HEK293 cells coexpressing pTRexDest/pGL2promotor assessed as luciferase activity by direct reporter cellular assay relative to GW-4064; assay type: functional, cell-based
[7] = Plasma concentration in db/db mouse at 5 mg/kg, po after 5 mins; assay type: ADME, organism-based; design: dose 5 mg/kg, route oral; details: read-out: Drug uptake
Procedure, shortened: (§1)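 Single dose to mice, 5 mg/kg po or 1 mg/kg iv. Plasma was sampled at 5, 10, 30, 90 and 240 min. Only parent compound was measured, in ng/mL.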

[8] = Plasma concentration in db/db mouse at 5 mg/kg, po after 10 mins; assay type: ADME, organism-based; design: dose 5 mg/kg, route oral; details: read-out: Drug uptake; procedure, shortened: as §1
[9] = Plasma concentration in db/db mouse at 5 mg/kg, po after 30 mins; assay type: ADME, organism-based; design: dose 5 mg/kg, route oral; details: read-out: Drug uptake; procedure, shortened: as §1
[10] = Plasma concentration in db/db mouse at 5 mg/kg, po after 90 mins; assay type: ADME, organism-based; design: dose 5 mg/kg, route oral; details: read-out: Drug uptake; procedure, shortened: as §1
[11] = Clearance in db/db mouse at 5 mg/kg, po; assay type: ADME, organism-based; design: dose 5 mg/kg, route oral; details: in vivo
Procedure, shortened: (§2)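 Mice received a single dose of 5 mg/kg po or 1 mg/kg iv. Plasma was sampled at 5, 10, 30, 90 and 240 min and the parent compound alone was measured (ng/mL). Clearance (mL/h/kg), Vd (mL/kg) and oral bioavailability were derived from these plasma profiles.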

[12] = Oral bioavailability in db/db mouse at 5 mg/kg, po; assay type: ADME, organism-based; details: in vivo
Procedure, shortened: (§3)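 Derived from the single-dose mouse plasma time courses of parent compound, 5-240 min. Dosing was 5 mg/kg po or 1 mg/kg iv. Volume of distribution is in mL/kg, clearance in mL/h/kg, and oral bioavailability in %.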

[13] = Plasma concentration in db/db mouse at 1 mg/kg, iv after 5 mins; assay type: ADME, organism-based; design: dose 1 mg/kg, route intravenous; details: read-out: Drug uptake; procedure, shortened: as §1
[14] = Plasma concentration in db/db mouse at 1 mg/kg, iv after 10 mins; assay type: ADME, organism-based; design: dose 1 mg/kg, route intravenous; details: read-out: Drug uptake; procedure, shortened: as §1
[15] = Plasma concentration in db/db mouse at 1 mg/kg, iv after 30 mins; assay type: ADME, organism-based; design: dose 1 mg/kg, route intravenous; details: read-out: Drug uptake; procedure, shortened: as §1
[16] = Plasma concentration in db/db mouse at 1 mg/kg, iv after 90 mins; assay type: ADME, organism-based; design: dose 1 mg/kg, route intravenous; details: read-out: Drug uptake; procedure, shortened: as §1
[17] = Plasma concentration in db/db mouse at 1 mg/kg, iv after 240 mins; assay type: ADME, organism-based; design: dose 1 mg/kg, route intravenous; details: read-out: Drug uptake; procedure, shortened: as §1
Mus musculus [18] = assay: Volume of distribution in db/db mouse at 1 mg/kg, iv; assay type: ADME, organism-based; design: dose 1 mg/kg, route intravenous; details: in vivo; procedure, shortened: as §3
[19] = Clearance in db/db mouse at 1 mg/kg, iv; assay type: ADME, organism-based; design: dose 1 mg/kg, route intravenous; details: in vivo; procedure, shortened: as §2
Liver [20] = assay: Drug level in db/db mouse liver measured metabolites as carboxylic acid at 5 mg/kg, po after 240 mins; assay type: ADME, organism-based; design: dose 5 mg/kg, route oral; details: in vivo, 4 h
Procedure, shortened: (§4)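 Mice got a single dose, 5 mg/kg po or 1 mg/kg iv. Liver and bile were sampled 240 min after dosing. Parent carboxylic acid, its acyl-glucuronide and its taurine amide were quantified separately, in ng/mL. Glucuronide identity was confirmed by glucuronidase digestion of bile or bile extracts, which regenerated the parent.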

Liver [21] = assay: Drug level in db/db mouse liver measured metabolites as glucuronide at 5 mg/kg, po after 240 mins; assay type: ADME, organism-based; design: dose 5 mg/kg, route oral; details: in vivo, 4 h; procedure, shortened: as §4
Liver [22] = assay: Drug level in db/db mouse liver measured metabolites as taurine amide at 5 mg/kg, po after 240 mins; assay type: ADME, organism-based; design: dose 5 mg/kg, route oral; details: in vivo, 4 h; procedure, shortened: as §4
[23] = Drug level in db/db mouse bile measured metabolites as carboxylic acid at 5 mg/kg, po after 240 mins; assay type: ADME, organism-based; design: dose 5 mg/kg, route oral; details: in vivo, 4 h
[24] = Drug level in db/db mouse bile measured metabolites as glucuronide at 5 mg/kg, po after 240 mins; assay type: ADME, organism-based; design: dose 5 mg/kg, route oral; details: in vivo, 4 h
[25] = Drug level in db/db mouse bile measured metabolites as taurine amide at 5 mg/kg, po after 240 mins; assay type: ADME, organism-based; design: dose 5 mg/kg, route oral; details: in vivo, 4 h; procedure, shortened: as §4
Liver [26] = assay: Drug level in db/db mouse liver measured metabolites as carboxylic acid at 1 mg/kg, iv after 240 mins; assay type: ADME, organism-based; design: dose 1 mg/kg, route intravenous; details: in vivo, 4 h; procedure, shortened: as §4
Liver [27] = assay: Drug level in db/db mouse liver measured metabolites as glucuronide at 1 mg/kg, iv after 240 mins; assay type: ADME, organism-based; design: dose 1 mg/kg, route intravenous; details: in vivo, 4 h; procedure, shortened: as §4
Liver [28] = assay: Drug level in db/db mouse liver measured metabolites as taurine amide at 1 mg/kg, iv after 240 mins; assay type: ADME, organism-based; design: dose 1 mg/kg, route intravenous; details: in vivo, 4 h; procedure, shortened: as §4
[29] = Drug level in db/db mouse bile measured metabolites as carboxylic acid at 1 mg/kg, iv after 240 mins; assay type: ADME, organism-based; design: dose 1 mg/kg, route intravenous; details: in vivo, 4 h
[30] = Drug level in db/db mouse bile measured metabolites as glucuronide at 1 mg/kg, iv after 240 mins; assay type: ADME, organism-based; design: dose 1 mg/kg, route intravenous; details: in vivo, 4 h
[31] = Drug level in db/db mouse bile measured metabolites as taurine amide at 1 mg/kg, iv after 240 mins; assay type: ADME, organism-based; design: dose 1 mg/kg, route intravenous; details: in vivo, 4 h; procedure, shortened: as §4
Mus musculus [32] = assay: Reduction in total plasma triglyceride level in db/db mouse at 1-25 mg/kg bid after 12 days; assay type: functional, organism-based
Procedure, shortened: (§5)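 C57BL/KSK-mLep^db/mLep^db mice were dosed orally at 1, 5 and 25 mg/kg b.i.d. for 12 days. Total plasma triglycerides and total plasma cholesterol were measured, with cholesterol reported as mg/dl. Significance was given at p<0.05, <0.01 and <0.001 levels.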

Mus musculus [33] = assay: Reduction in total plasma cholesterol level in db/db mouse at 1-25 mg/kg bid after 12 days; assay type: functional, organism-based; procedure, shortened: as §5
[34] = Plasma concentration in db/db mouse at 25 mg/kg bid after 4 hrs by LC/MS-MS analysis; assay type: ADME, organism-based; design: dose 25 mg/kg; details: read-out: Drug uptake
Procedure, shortened: (§6)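 db/db mice were dosed twice daily for 12 days. Plasma and liver concentrations were determined 4 h and 24 h after the last administration.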

[35] = Plasma concentration in db/db mouse at 25 mg/kg bid after 24 hrs by LC/MS-MS analysis; assay type: ADME, organism-based; design: dose 25 mg/kg; details: read-out: Drug uptake; procedure, shortened: as §6
[36] = Drug level in db/db mouse liver at 25 mg/kg bid after 4 hrs by LC/MS-MS analysis; assay type: ADME, organism-based; design: dose 25 mg/kg; details: read-out: Drug uptake; procedure, shortened: as §6
[37] = Drug level in db/db mouse liver at 25 mg/kg bid after 24 hrs by LC/MS-MS analysis; assay type: ADME, organism-based; design: dose 25 mg/kg; details: read-out: Drug uptake
Procedure, shortened: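 C57BL/KSK-mLep^db/mLep^db (db/db) mice dosed orally b.i.d. for 12 days at 1, 5 or 25 mg/kg. Liver concentrations of parent compound measured 24 h after the last administration.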

CC(C)c1onc(-c2c(Cl)cccc2Cl)c1COc1cnc(N(C)Cc2ccc(C(=O)O)cc2)c(Cl)c1
EC50 (Bile acid receptor [1]): 0.242 µM
Efficacy [2]: 103%
EC50 (Bile acid receptor [3]): 0.107 µM
Efficacy [4]: 70%
EC50 (Bile acid receptor [5]): 0.12 µM
Efficacy [6]: 51%

Cc1cc(OCc2c(-c3c(Cl)cccc3Cl)noc2C(C)C)nc2ccccc12
EC50 (Bile acid receptor [1]): 0.147 µM
Efficacy [2]: 104%
EC50 (Bile acid receptor [3]): 0.536 µM
Efficacy [4]: 40%
EC50 (Bile acid receptor [5]): 0.878 µM
Efficacy [6]: 68%

CN(Cc1ccc(C(=O)NCCS(=O)(=O)O)cc1)c1ccc(OCc2c(-c3c(Cl)cccc3Cl)noc2C2CC2)nc1C(F)(F)F
EC50 (Bile acid receptor [1]): 0.014 µM
Efficacy [2]: 105%
EC50 (Bile acid receptor [3]): 1.42 µM
Efficacy [4]: 57%
EC50 (Bile acid receptor [5]): 0.925 µM
Efficacy [6]: 49%
concentration at 5 min [7]: 1 ng/mL
concentration at 10 min [8]: 3 ng/mL
concentration at 0.5 h [9]: 6 ng/mL
concentration at 1.5 h [10]: 12 ng/mL
CL/F [11]: 3280 mL/min/kg
bioavailability [12]: 5.8%
concentration at 5 min [13]: 72 ng/mL
concentration at 10 min [14]: 59 ng/mL
concentration at 0.5 h [15]: 3 ng/mL
concentration at 1.5 h [16]: 19 ng/mL
concentration at 4 h [17]: 8 ng/mL
Vd (Mus musculus [18]): 31.7 L/kg
clearance [19]: 190 mL/min/kg
Drug uptake (Liver [20]): 6 ng/mL
Drug uptake (Liver [21]): 30 ng/mL
Drug uptake (Liver [22]): 262 ng/mL
Drug uptake [23]: 32 ng/mL
Drug uptake [24]: 1055 ng/mL
Drug uptake [25]: 32442 ng/mL
Drug uptake (Liver [26]): 8 ng/mL
Drug uptake (Liver [27]): 7 ng/mL
Drug uptake (Liver [28]): 350 ng/mL
Drug uptake [29]: 12 ng/mL
Drug uptake [30]: 169 ng/mL
Drug uptake [31]: 24151 ng/mL

CC(Oc1ccc(C(=O)O)cc1)c1ccc(OCc2c(-c3c(Cl)cccc3Cl)noc2C2CC2)nc1C(F)(F)F (stereo unspecified)
EC50 (Bile acid receptor [1]): 0.352 µM
Efficacy [2]: 89%
EC50 (Bile acid receptor [3]): 0.189 µM
Efficacy [4]: 70%
EC50 (Bile acid receptor [5]): 0.611 µM
Efficacy [6]: 33%

CC(c1ccc(OCc2c(-c3c(Cl)cccc3Cl)noc2C2CC2)nc1C(F)(F)F)N(C)c1ccc(C(=O)O)cc1 (stereo unspecified)
EC50 (Bile acid receptor [1]): 0.179 µM
Efficacy [2]: 102%
EC50 (Bile acid receptor [3]): 0.208 µM
Efficacy [4]: 55%
EC50 (Bile acid receptor [5]): 0.182 µM
Efficacy [6]: 57%

CC[C@H]1[C@@H](O)[C@@H]2[C@H](CC[C@]3(C)[C@@H]([C@H](C)CCC(=O)O)CC[C@@H]23)[C@@]2(C)CC[C@@H](O)C[C@@H]12 [OBETICHOLIC ACID]
Activity (Mus musculus [32]): Active
Activity (Mus musculus [33]): Active
concentration at 4 h [34]: 2.12 µM
concentration at 24 h [35]: 3.24 µM
concentration at 4 h [36]: 13.9 µM
concentration at 24 h [37]: 16.6 µM

Reference: ChEMBL document CHEMBL1208782, “Synthesis and pharmacological validation of a novel series of non-steroidal FXR agonists” (Bioorg Med Chem Lett, 2010)
